# Results published in ChEMBL document CHEMBL4000151, “Potent Small Agonists of Protease Activated Receptor 2” (ACS Med Chem Lett, 2016).
# Calls of active or inactive are those of the source. No cut-off for these calls is given here. Non-standard residues stand in square brackets, D forms with d. Residues, ends and D or L forms follow the SMILES beside them. ξ: configuration not given here. *: point of attachment. Isoxazole(5-carbonyl) = O=C(c1ccno1)*; ξCha = NC(CC1CCCCC1)C(=O)O; ξChg = NC(C(=O)O)C1CCCCC1; Orn = NCCC[C@H](N)C(=O)O; 2Furoyl = O=C(c1ccco1)*
# How the values were obtained:
# [1] = biological target: T1, Proteinase-activated receptor 2 (Homo sapiens, UniProt P55085); experiment: Agonist activity at human PAR2 expressed in CHO cells assessed as induction of intracellular calcium release measured for 300 secs by Fluo-3 AM dye-based fluorescence assay; assay type: functional, cell-based
# T1 sequence (P55085 whole entry): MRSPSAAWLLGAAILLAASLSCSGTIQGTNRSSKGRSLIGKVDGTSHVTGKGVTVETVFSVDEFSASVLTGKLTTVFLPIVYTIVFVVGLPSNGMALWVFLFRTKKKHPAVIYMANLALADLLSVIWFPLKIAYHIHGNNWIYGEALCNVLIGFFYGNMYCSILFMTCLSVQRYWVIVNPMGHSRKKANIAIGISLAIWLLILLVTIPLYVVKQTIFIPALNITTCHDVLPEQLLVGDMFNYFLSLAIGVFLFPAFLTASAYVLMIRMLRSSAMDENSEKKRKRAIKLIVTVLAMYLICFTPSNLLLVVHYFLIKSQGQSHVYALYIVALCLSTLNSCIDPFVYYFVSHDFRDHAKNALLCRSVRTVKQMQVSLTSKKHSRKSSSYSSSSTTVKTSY
# How it was run: (§1)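 CHO cells stably expressing human PAR2 (wild-type or point mutant), or untransfected CHO cells, plated ~5 × 10^4/well overnight at 37 °C. Loaded 1 h at 37 °C with 4 μM Fluo-3 AM in HBSS with 1% FBS, then washed into HBSS with 2.5 mM probenecid and 20 mM HEPES, pH 7.4. Compound added over a concentration range.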
# [2] = biological target: Proteinase-activated receptor 2 (Homo sapiens) (UniProt P55085); experiment: Agonist activity at PAR2 in human MDA-MB-231 cells assessed as induction of chemotaxis at 100 nM incubated for 24 hrs by transwell migration assay; assay type: cell-based
# How it was run: (§2)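 MDA-MB-231 cells lifted non-enzymatically into serum-free L-15 with 0.1% BSA and seeded at 2.5 × 10^5/insert on collagen-coated 5 μm transwell membranes, 3 h at 37 °C. Agonist at 100 nM placed in the bottom chamber for 24 h; SAM11 anti-PAR2 antibody (1 μg/mL) preincubated 30 min where used. Migrated cells stained with crystal violet and counted; chemotactic index = agonist/random migration.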
# [3] = biological target: Proteinase-activated receptor 2 (Homo sapiens) (UniProt P55085); experiment: Agonist activity at PAR2 in human PC3 cells assessed as induction of intracellular calcium release at 25 uM of first compound treatment followed by 100 uM of second compound treatment by Fluo-3 AM dye based fluorescence assay; assay type: functional, cell-based
# CHO = experiment: Induction of intracellular calcium release in PAR2 deficient CHO cells at 100 uM measured for 300 secs by Fluo-3 AM dye-based fluorescence assay; assay type: functional, cell-based; conditions: Cricetulus griseus
# How it was run: as §1, with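 “range. Ca2+ read 300 s (ex 495/em 520 nm); duplicates; normalized to calcimycin; EC50 from nonlinear regression.” for “range.”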
# [4] = biological target: Proteinase-activated receptor 2 (Homo sapiens) (UniProt P55085); experiment: Agonist activity at PAR2 in human MDA-MB-231 cells assessed as induction of chemotaxis at 100 nM incubated for 24 hrs cells preincubated with PAR2 antibody SAM11 prior to test compound addition by transwell migration assay; assay type: cell-based; how it was run: as §2
# Plasma = experiment: Metabolic stability in rat plasma at 1 uM at pH 7.4 after 4 hrs by UPLC-MS analysis; assay type: ADME, cell-free; conditions: pH 7.4, 4 h
# How it was run: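 Compound from DMSO stock added to a 1:1 mixture of PBS and rat plasma at 37 °C, 1 μM initial. Aliquots taken at 0 to 240 min and quenched in MeCN, then centrifuged. Supernatant analysed by UPLC-MS as % of t = 0 peak area; n = 3.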
EC50 [1] [nM],Compound,Activity (CHO),also measured
80,CC(C)C[C@H](NC(=O)[C@H](CCCNC(=N)N)NC(=O)CNC(=O)C(NC(=O)C(CC1CCCCC1)NC(=O)c1ccno1)C1CCCCC1)C(N)=O (stereo not given in full) ({Isoxazole(5-carbonyl)}-[ξCha][ξChg]GRL-NH2),,
200,CC[C@H](C)[C@H](NC(=O)C(CC1CCCCC1)NC(=O)c1ccno1)C(=O)NCC(=O)N[C@@H](CCCNC(=N)N)C(=O)N[C@@H](CC(C)C)C(N)=O (stereo not given in full) ({Isoxazole(5-carbonyl)}-[ξCha]IGRL-NH2),,

# Second part, the compound before the results:
Compound,EC50 [1] [nM],Activity (CHO),also measured
CC[C@H](C)[C@H](NC(=O)[C@H](CC(C)C)NC(=O)c1ccco1)C(=O)NCC(=O)N[C@@H](CCCN=C(N)N)C(=O)N[C@@H](CC(C)C)C(=O)N[C@@H](CCCN)C(N)=O (2Furoyl-LIGRL[Orn]-NH2),300,,
CC[C@H](C)[C@H](NC(=O)[C@H](CC(C)C)NC(=O)c1ccco1)C(=O)NCC(=O)N[C@@H](CCCNC(=N)N)C(=O)N[C@@H](CC(C)C)C(=O)N[C@@H](CCCN)C(N)=O (2Furoyl-LIGRL[Orn]-NH2),,inactive,Activity [2]: Active; Activity [3]: inactive; Activity [4]: inactive
NC(=O)[C@@H](NC(=O)[C@H](CC1CCCCC1)NC(=O)c1ccno1)C1CCCCC1,,inactive,Stability (Plasma): Stable
H-SLIGKV-NH2,3000,,
